A selection: hits, their analogues and other compounds. The true share with any hit is near 12%.
L major viab: Leishmania major promastigote growth inhibition | Leishmania major promastigotes, resazurin fluorescence viability | inhibition, % at 10 µM | 200,000 compounds, 9% hits | AID 1063; in the data active = inhibition above about 50%;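 note: promastigotes grown with compound for 44 hours at 28 °C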
KCC2 mod: KCC2 (human) Cl- transport modulation; Q9H2X9; KCC2 cells, thallium flux FluoZin-2 fluorescence; B-score of Tl+ flux slope (higher = more flux/activation; lower = inhibition) at 10 µM; 190,000 compounds, 2.2% hits; AID 1456;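 active = thallium flux slope and its plate-corrected score both differing from the plate sample mean at a set confidence after two filtering rounds, in either direction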;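 note: slope of fluorescence scaled to starting intensity during 10 to 20 s after thallium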
WT yeast gro inh: growth inhibition of WT yeast, mitochondrial fusion screen. inhibition, % at 10 µM. AID 1362. 190,000 compounds, 2.1% hits. mitochondrial fusion phenotypic screen, WT strain; in the data active = inhibition above about 58%; tested in S. cerevisiae
ROMK mod: human ROMK K+ channel modulation, primary screen | B-score at 10 µM | P48048 | 130,000 compounds, 2% hits | Tet-inducible ROMK, thallium flux fluorescence; actives lie on both sides;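 active = signal ratio slope over the read window, or its plate-corrected B-score, at least 3 SD from the plate mean, either direction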;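 note: B-score of the F/F0 ratio slope over 7 to 12 s after thallium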
Diaphorase act: counter-screen for diaphorase-based assays: diaphorase activators and chemical reducers; Diaphorase/resazurin coupled assay, resorufin fluorescence, 16 min; active compounds read high; 1 = vehicle wells, 0 = NADH-free wells; activation factor at 20 µM; 190,000 compounds, 0.005% hits;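 active = diaphorase activity raised at least twofold by the compound at 20 µM; inactive = activation factor below 2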
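Measured by – red resorufin fluorescence at 544/590 nm excitation/emission · Test system – Clostridium kluyveri diaphorase, purified enzyme · Incubation – reaction time 16 min, room temperature · Buffer or medium – 50 mM HEPES pH 7.4 with 4.542 mM MgCl2, 0.005% Tween 20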
Diaphorase inh: diaphorase inhibition or chemical oxidation counter-screen; inhibition, % at 20 µM; 190,000 compounds, 0.69% hits; diaphorase resazurin-to-resorufin fluorescence, NADH, 16 min; bacterial (C. kluyveri) enzyme, not human; AID 1217;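 active = primary screen inhibition at 20 µM above a set limit, cut at about 50% in these data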
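Test system: Clostridium kluyveri diaphorase enzyme / Quantity: diaphorase at 0.14 U/mL in enzyme working solution / Incubation: 16-min room-temperature incubation before reading / Benchmarks: NADH-free wells as positive control, DMSO-only neutral wells / Signal: resorufin fluorescence 544/590 nm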
Hits are given with their value; n = inactive; x = no result shown.

SMILES	L major viab	KCC2 mod	WT yeast gro inh	ROMK mod	Diaphorase act	Diaphorase inh
COc1cccc(N2C(=O)CC(NNC(=O)c3cccs3)C2=O)c1 (configuration not stated)	63	n	n	n	n	n
CC(C)[C@H](NS(=O)(=O)c1ccc2c(c1)OCCO2)C(=O)OCC(=O)Nc1ccccc1Cl	66	n	n	n	n	n
Cc1cc(NN)nc2ccc(Cl)cc12	n	n	n	n	n	n
CC1=C(C#N)C(=O)NC(=O)/C1=C\c1ccc(-c2ccc(C)cc2[N+](=O)[O-])o1	n	x	n	n	n	56.6
COc1ccc(CC2(CO)CCN(Cc3ccc(OC(F)(F)F)cc3)CC2)cc1	78	x	n	n	n	n
CCn1c(C)c(C(C)=O)c(N2CCCC2)nc1=S	n	n	n	n	n	57
CCC(CC)C(=O)NCCCCc1ccccc1	n	n	n	n	n	n
COc1ccc(-n2c3c(cc(C(=O)Nc4ccc5c(c4)C(=O)NC5=O)c2=O)C(=O)CCC3)cc1	n	n	n	x	x	x
Nc1ccc(N(c2ccccc2)c2ccc(N)cc2)cc1	100	n	n	x	n	n
Cc1ccc(C2Oc3ccccc3C3=C2C(c2cccs2)n2ncnc2N3)cc1 (configuration not stated)	51	n	n	x	n	n
CCOC(=O)C1CCCN(Cc2cccc(Cl)c2)C1 (configuration not stated)	n	n	n	x	n	n
COc1ccc(OCCSc2nnc(C(C)NC(=O)c3ccccc3F)n2C)cc1 (configuration not stated)	n	n	n	n	n	n
Cc1ccc(C(=O)O/N=C/c2c(N3CCOCC3)n(C)c3ccccc23)cc1	98	n	n	x	n	n
CCCN(Cc1ccc(N(CC)CC)cc1)CC1CC1	75.6	n	n	x	n	n
Cc1ccc(C)c(N2C(=O)c3ccc(C(=O)OCC(=O)c4c(N)n(C)c(=O)n(C)c4=O)cc3C2=O)c1	51	n	n	x	n	n
COc1ccc(C2CC(=O)C3=C(C2)Nc2ncnn2C3c2ccccc2C)cc1 (configuration not stated)	100	n	n	x	n	n
C=CCNC(=O)C1CC2Cn3c(nc4cc5ccccc5cc43)C2N1C (configuration not stated)	x	n	x	x	x	x
CCOc1ncccc1C(=O)OCc1cccc([N+](=O)[O-])c1	n	n	n	n	n	n
COc1ccc(NS(=O)(=O)c2ccc(N3CCOCC3)c(NC(=O)c3ccc(F)cc3)c2)cc1	72	n	n	x	n	n
Cc1ccnc(NC(=O)/C=C/c2cccs2)c1	n	n	n	x	n	n
CCC(C)NC(=O)Nc1ccc(F)c(Cl)c1 (configuration not stated)	96	n	n	n	n	n
Cc1cc(=O)oc2cc(OC(=O)c3cncc(Br)c3)ccc12	n	n	n	n	n	n
CN(C)S(=O)(=O)c1ccc(C(=O)Nc2nc(-c3cccs3)cs2)cc1	n	x	n	x	n	n
CN(C)c1ncc(S(=O)(=O)c2ccc(Cl)cc2)c(-c2ccc(Cl)cc2Cl)n1	n	n	66	x	n	n
CCOC(=O)C(Sc1cc(C)nc(N)n1)C(C)=O (configuration not stated)	n	n	n	n	n	n
SMILES	L major viab	KCC2 mod	WT yeast gro inh	ROMK mod	Diaphorase act	Diaphorase inh
S=c1nc(-c2ccccc2)[nH]n1-c1ccccc1	n	53	n	6.1	n	n
O=C(c1ccccc1F)N1CCN(Cc2ccccc2F)CC1	n	n	n	x	n	n
COc1cc(C2C(C#N)=C(N)N(Nc3ccccc3)C3=C2C(=O)CC(C)(C)C3)ccc1OCc1cccc(F)c1 (configuration not stated)	56	n	n	x	n	n
CC1=CC(C)(C)N(C(=O)c2ccc(F)cc2)c2cc3c(cc21)OCO3	n	n	71.2	n	n	n
Cc1c(C(=O)NC(=S)Nc2ccccc2N2CCCC2)cccc1[N+](=O)[O-]	87	13	n	n	n	n
COc1cccc(-c2nc(=S)c3c(n2Cc2ccco2)CCCC3)c1	n	13.4	n	x	n	n
Cc1cc(C)cc(NC2=CC(=O)CC(c3ccco3)C2)c1 (configuration not stated)	n	n	n	n	n	n
O=C(NC(CSCc1ccccc1)C(=O)N/N=C/c1ccc(O)cc1O)c1ccc([N+](=O)[O-])cc1 (configuration not stated)	100.0	x	n	n	n	n
O=c1[nH]c(CN2CCCCC2)nc2c1C1(CCCCC1)Cc1ccccc1-2	n	n	n	n	n	n
